How the values were obtained:
[1] = test system: KB; experiment: Cytotoxicity against human epidermoid carcinoma of the nasopharynx KB cells assessed as reduction in optical density by MTT assay; type: functional, cell-based
Summary of the method: (§1)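 Cells were cultured in RPMI-1640 with 10% (v/v) fetal calf serum, 100 µg ml-1 penicillin and 100 µg ml-1 streptomycin at 37 °C in humidified 5% CO2. Compounds were dissolved in DMSO, with final DMSO at 2% (v/v) or lower. MTT staining was used, with three replicate wells per point. IC50 is the concentration giving a 50% drop in optical density versus untreated cells.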

[2] = test system: A-375; experiment: Cytotoxicity against human malignant melanoma A375 cells assessed as reduction in optical density by MTT assay; type: functional, cell-based; summary of the method: as §1
[3] = test system: 769-P; experiment: Cytotoxicity against human renal carcinoma 769-P cells assessed as reduction in optical density by MTT assay; type: functional, cell-based; summary of the method: as §1
[4] = test system: SK-OV-3; experiment: Cytotoxicity against human ovary adenocarcinoma SKOV3 cells assessed as reduction in optical density by MTT assay; type: functional, cell-based; conditions: SK-OV-3, Female gonad; summary of the method: as §1
[5] = test system: BGC-823; experiment: Cytotoxicity against human gastric carcinoma BGC823 cells assessed as reduction in optical density by MTT assay; type: functional, cell-based; summary of the method: as §1
[6] = test system: H22; experiment: Antitumor activity in mouse H22 liver cancer cells inoculated mouse assessed as tumor inhibition rate at one fifth of LD50 concentration once a day for consecutive 7 days by ip; type: functional; set-up: scale not given: the % may be the effect or the level left
Summary of the method: (§2)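 Each tumour line was first grown in mice for 7 days, then harvested. Viable cells (2 × 10^6 per mouse) were injected s.c. into the armpit. Dosing began 24 h later: i.p., about one fifth of LD50, daily for 7 days, 10 female mice per group. […] Body weight was recorded every 3 days. Tumours were excised and weighed on day 21 to give inhibition rate.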

[7] = test system: Mus musculus; experiment: Toxicity in C57BL/6 mouse assessed as maximum weight loss at 40 mg/kg, ip; type: organism-based; set-up: dose 40 mg/kg, route intraperitoneal; conditions: in vivo
Summary of the method: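 Tumor-bearing mice, 10 females per group, were inoculated s.c. in the armpit with 2 × 10^6 viable tumor cells. Compound was given i.p. once daily for 7 consecutive days, starting 24 h after inoculation. […] Body weight was recorded every 3 days until sacrifice on day 21.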

[8] = test system: Mus musculus; experiment: Toxicity in C57BL/6 mouse assessed as kidney damage at 1 to 500 mg/kg, ip for 14 days; type: organism-based; set-up: dose 1-500 mg/kg, route intraperitoneal; conditions: in vivo, 336 h
Summary of the method: (§3)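 Healthy C57BL/6 mice (9–12 weeks, 18–22 g) were fasted overnight with free access to water. Each received a single i.p. dose of 1.0–500 mg kg-1 in 0.5% CMC-Na, 10 mice per group (5 male, 5 female). Mice were watched continuously for 2 h, intermittently to 24 h, then occasionally to 14 days for tremor, twitch, jumping and supination. At day 14 they were killed and heart, liver and kidneys were examined macroscopically.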

[9] = test system: Mus musculus; experiment: Toxicity in C57BL/6 mouse assessed as heart damage at 1 to 500 mg/kg, ip for 14 days; type: organism-based; set-up: dose 1-500 mg/kg, route intraperitoneal; conditions: in vivo, 336 h; summary of the method: as §3
[10] = test system: Mus musculus; experiment: Toxicity in C57BL/6 mouse assessed as liver damage at 1 to 500 mg/kg, ip for 14 days; type: organism-based; set-up: dose 1-500 mg/kg, route intraperitoneal; conditions: in vivo, 336 h; summary of the method: as §3
[11] = Antitumor activity in mouse Sarcoma 180 cells inoculated mouse assessed as tumor inhibition rate at one fifth of LD50 concentration once a day for consecutive 7 days by ip; type: functional; set-up: scale not given: the % may be the effect or the level left; summary of the method: as §2
[12] = test system: Mus musculus; experiment: Neurotoxicity in C57BL/6 mouse at 1 to 500 mg/kg, ip for 14 days; type: toxicity, organism-based; set-up: dose 1-500 mg/kg, route intraperitoneal; conditions: in vivo, 336 h; summary of the method: as §3
[13] = test system: CT26; experiment: Antitumor activity in mouse CT26 colon cancer cells inoculated mouse assessed as tumor inhibition rate at one fifth of LD50 concentration once a day for consecutive 7 days by ip; type: functional; set-up: scale not given: the % may be the effect or the level left; summary of the method: as §2
[14] = test system: B16; experiment: Antitumor activity in mouse B16 melanoma cell lines cells inoculated mouse assessed as tumor inhibition rate at one fifth of LD50 concentration once a day for consecutive 7 days by ip; type: functional; set-up: scale not given: the % may be the effect or the level left; summary of the method: as §2
[15] = Antitumor activity in mouse Lewis lung cancer cells inoculated mouse assessed as tumor inhibition rate at one fifth of LD50 concentration once a day for consecutive 7 days by ip; type: functional, Cancer cell lines; set-up: scale not given: the % may be the effect or the level left; summary of the method: as §2

Row | Compound | IC50 [1] [µM] | IC50 [2] [µM] | IC50 [3] [µM] | IC50 [4] [µM] | IC50 [5] [µM] | Activity [6] [%] | Activity [7] [%] | Activity [8] | Activity [9] | Activity [10] | Activity [11] [%] | Activity [12] | Activity [13] [%] | Activity [14] [%] | Activity [15] [%]
1 | Cc1nccc2c3ccccc3n(CCCCCCCCn3c4ccccc4c4ccnc(C)c43)c12 | > 200 | > 200 | > 200 | > 200 | > 200 |  |  |  |  |  |  |  |  |  | 
2 | Cc1nccc2c3ccccc3n(CCCCCCCn3c4ccccc4c4ccnc(C)c43)c12 | > 200 | > 200 | 51.7 | 96.8 | > 200 |  |  |  |  |  |  |  |  |  | 
3 | Cc1nccc2c3ccccc3n(CCCCn3c4ccccc4c4ccnc(C)c43)c12 | 6.4 | 13.1 | 6.5 | 4.8 | 22.3 | 42.3 | 21.5 | Non-toxic | Non-toxic | Non-toxic | 56.2 | Non-toxic | 50.8 | 29.9 | 40.4
4 | COc1cc(-c2nccc3c4ccccc4n(CCCCCCCn4c5ccccc5c5ccnc(-c6cc(OC)c(OC)c(OC)c6)c54)c23)cc(OC)c1OC | 7.6 | 4 | 3.3 | > 200 | > 200 |  |  |  |  |  |  |  |  |  | 
5 | Brc1ccc2c(c1)c1ccncc1n2CCCCn1c2ccc(Br)cc2c2ccncc21 | > 200 | > 200 | 3.1 | 8.9 | > 200 |  |  |  |  |  |  |  |  |  | 
6 | Cc1nccc2c3ccccc3n(CCCCCCCCCn3c4ccccc4c4ccnc(C)c43)c12 | > 200 | 57.2 | > 200 | 61.9 | > 200 |  |  |  |  |  |  |  |  |  | 
7 | Cc1nccc2c3ccccc3n(CCCCCCn3c4ccccc4c4ccnc(C)c43)c12 | 87.9 | 38 | 149 | 16.9 | 134 |  | 5.1 | Non-toxic | Non-toxic | Non-toxic |  | Non-toxic | 39.6 |  | 42.1
8 | CCOC(=O)c1cc2c3ccccc3n(CCCCCCCCCn3c4ccccc4c4cc(C(=O)OCC)nc(-c5cc(OC)c(OC)c(OC)c5)c43)c2c(-c2cc(OC)c(OC)c(OC)c2)n1 | > 200 | > 200 | > 200 | > 200 | > 200 |  |  |  |  |  |  |  |  |  | 
